Compound activity (PubChem BioAssay)
Most compounds without a hit are left out; they make up all but 1.5% or so of the library.
OXTR potentiator = potentiates the human oxytocin receptor response | P30559 | CHO-OTR cells, Fluo-8 calcium fluorescence, potentiator mode; 0% = oxytocin EC15, 100% = EC100 | activation, % at 3 µM | 320,000 compounds, 0.061% hits;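 active means activation above that plate's cutoff, the mean activation of tested compounds plus 3 SD, cut at about 6.6% in these data, passing the limit was not always enough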;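 further: 100% uses oxytocin at 75 nM as the full agonist control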
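Assay system: CHO cell line stably expressing human OTR | Also added: Oxytocin at about EC15, sub-maximal agonist stimulus | Times: Compound 6 min at room temperature before oxytocin, 100 s read | Measured by: Fluo-8 intracellular calcium fluorescence, ex 470-495, em 515-575 nm | Controls: EC15 oxytocin alone as 0%, 75 nM oxytocin as 100%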
CHRM4 antagonist = antagonists of human muscarinic M4 receptor (CHRM4); P08173; CHO-hM4 cells, ACh EC80, Fluo-8 calcium fluorescence; inhibition, % at 3 µM; 360,000 compounds, 0.73% hits;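 active means inhibition above its plate's cutoff, the mean inhibition of sample wells plus 3 SD, cut at about 27% in these data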;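 further: 0% = acetylcholine EC80 with DMSO and 100% = DMSO without agonist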
M4 PAM = CHRM4 positive allosteric modulation | 360,000 compounds, 0.4% hits | P08173 | CHO-K1 hM4/Gqi5, Fluo-8 calcium fluorescence, ACh EC20; 0% = ACh EC20, 100% = maximal ACh | AID 624126 | activation, % at 3 µM;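 active means activation above its plate's cutoff, the mean activation of sample wells plus 3 SD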
V1R ag counter = activates human V1a receptor in oxytocin agonist counter-screen. P37288. CHO-V1R cells, Fluo-8 calcium fluorescence, agonist mode; 0% DMSO, 100% 3 nM vasopressin. activation, % at 3 µM. 320,000 compounds, 0.25% hits. AID 2797;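 active means activation above the mean activation of all tested compounds plus 3 SD, per screening run, cut at about 20% in these data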;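 further: signal is peak over basal fluorescence ratio across a 100 second FLIPR read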
Target sequence (P37288 whole entry, looked up): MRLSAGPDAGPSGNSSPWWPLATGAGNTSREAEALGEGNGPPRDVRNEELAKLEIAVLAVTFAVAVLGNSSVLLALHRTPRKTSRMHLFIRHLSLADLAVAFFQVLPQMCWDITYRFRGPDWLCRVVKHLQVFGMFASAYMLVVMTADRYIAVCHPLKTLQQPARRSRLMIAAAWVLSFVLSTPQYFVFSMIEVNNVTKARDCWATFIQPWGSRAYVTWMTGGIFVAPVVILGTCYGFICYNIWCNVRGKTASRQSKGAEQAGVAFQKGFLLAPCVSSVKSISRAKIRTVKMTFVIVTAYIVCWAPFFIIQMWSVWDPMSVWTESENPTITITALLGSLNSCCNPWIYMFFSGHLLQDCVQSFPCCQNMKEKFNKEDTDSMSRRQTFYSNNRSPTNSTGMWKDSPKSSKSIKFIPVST
CHRM4 agonist = agonists of human muscarinic M4 receptor (CHRM4). CHO-K1 hM4/Gqi5, Fluo-8 calcium fluorescence; vehicle 0%, full acetylcholine response 100%. activation, % at 3 µM. 360,000 compounds, 0.14% hits. AID 624127;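 active means activation above the run mean over all test wells plus 3 SD, cut at about 32% in these data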;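 further: peak over basal fluorescence ratio per well then scaled between controls; 0% = DMSO wells and 100% = acetylcholine at EC100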
OXTR agonist = agonists of human oxytocin receptor. P30559. CHO-OTR cells, Fluo-8 calcium fluorescence; normalized: DMSO 0%, oxytocin 100%. activation, % at 3 µM. 320,000 compounds, 0.32% hits. AID 2435;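 active means activation above the mean of all tested compounds plus 3 SD, cutoff set per screening run, cut at about 20% in these data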;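 further: peak over basal fluorescence ratio from a 100 s FLIPR kinetic read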
Active calls of the source: *; . = no result given.

SMILES | OXTR potentiator | CHRM4 antagonist | M4 PAM | V1R ag counter | CHRM4 agonist | OXTR agonist
O=C(Nc1ccccc1)c1ccc(CN2CCC(Cc3ccccc3)CC2)cc1 | -9 | 32* | -16 | 2 | 2 | 1
N#CC1=C(N)OC2=C(CC/C2=C\c2ccccc2Cl)C1c1ccccc1Cl (stereo unspecified) | -8 | 2 | -3 | 0 | 2 | 0
O=C(O)C1CC(=O)N(CCc2ccc(F)cc2)C1 (stereo unspecified) | -5 | -4 | 5 | -1 | 1 | 0
COc1ccc(-n2c(C)nc3c(cnn3-c3ccc(C)c(C)c3)c2=O)cc1 | -10 | 31* | -11 | 4 | 1 | 2
CC(C)(C)NC(=O)C(c1ccc(F)cc1)N(Cc1ccco1)C(=O)CCC(=O)Nc1nccs1 (stereo unspecified) | 4 | -10 | 3 | 0 | 1 | 0
CCOC(=O)C1CCCN(C(=O)c2ccc3ccccc3c2)CC1 (stereo unspecified) | . | 1 | 2 | . | 0 | .
O=C(Nc1nnc(C23CC4CC(CC(C4)C2)C3)s1)c1ccc(N2C(=O)CCC2=O)cc1 | -6 | 60* | -16 | 1 | 1 | 0
Cc1nnc(N2CCOCC2)c2ccccc12 | -6 | -9 | 25* | 1 | 0 | 0
O=C1c2cccc3c(N4CCCCC4)ccc(c23)C(=O)N1c1ccc(O)cc1 | -17 | 4 | 1 | 23* | 11 | 22*
O=C(CN1CCCC(O)C1)N1c2ccccc2Sc2ccc(C(F)(F)F)cc21 (stereo unspecified) | -2 | 65* | -20 | 0 | 1 | 1
Cc1ccc(-c2nn(-c3ccccc3)cc2C(=O)O)o1 | -8 | . | . | 0 | . | 0
COc1ccc2c(c1)Sc1ccccc1N2CCN(C)C | -12 | 23 | -15 | 1 | 4 | 4
COc1ccccc1CNC(=O)CN1C(=O)NC2(CCCCCC2)C1=O | -4 | -6 | 4 | 2 | 1 | -1
COC(=O)c1[nH]c2c(c1C)C(=O)CC(c1cccs1)C2 (stereo unspecified) | -3 | 12 | 30* | 4 | 10 | 2
Cc1ccc2nc(C)c(CN3CCN(c4ccc([N+](=O)[O-])cc4Cl)CC3)n2c1 | -13 | 26* | -15 | 5 | 12 | 4
CNC(=O)c1ccc(NC(=O)C2CCN(c3ncnc4sc(C)c(C)c34)CC2)cc1 | -7 | 70* | 9 | 1 | 72* | 1
N#Cc1cc(C(=O)c2cc(F)ccc2O)cn(-c2nccs2)c1=O | -18 | 20 | -43 | 84* | 96* | 135*
CCc1cc(=O)oc2cc(C)cc(OCC(=O)NC(Cc3c[nH]c4ccc(O)cc34)C(=O)O)c12 (stereo unspecified) | -6 | -20 | 21* | 0 | 0 | 0
COc1ccc(CN(C(=O)CSc2nnc(-c3ccc(F)cc3)o2)c2ccc(F)cc2)cc1 | -11 | 1 | 6 | 3 | 2 | 2
Cc1ccc(C)c(Nc2ccc3nonc3c2[N+](=O)[O-])c1 | . | -8 | 1 | . | 0 | .
CC(C)C(O)(C#CCN1CCCC1)c1ccccc1 (stereo unspecified) | -5 | 46* | -12 | 1 | 1 | 1
Cc1ccc(-n2c(SCCN)nnc2-c2cccc(C)c2)cc1 | -3 | -9 | -10 | 2 | 2 | 2
C[C@H](OC(=O)c1[nH]cnc1C(=O)N1CCN(C(=O)OC(C)(C)C)CC1)c1ccccc1 | -4 | -7 | 3 | 1 | 1 | 2
CC1=CC(C)(C)N(C(=O)CNC2CCCCC2)c2cc(C)ccc21 | -7 | 47* | -25 | 0 | 1 | 0
COC(=O)c1ccc2c(=O)n(Cc3ccc(C(=O)NC4CCCC4)cc3)c(=S)[nH]c2c1 | -12 | 1 | 21* | 1 | 2 | 1
SMILES | OXTR potentiator | CHRM4 antagonist | M4 PAM | V1R ag counter | CHRM4 agonist | OXTR agonist
CCC1([N+](=O)[O-])COC(c2ccc(Cl)cc2)OC1 (stereo unspecified) | . | -10 | 27* | . | 2 | .
O=C(Nc1ccc(Cl)cc1)Nc1nc(-c2ccccc2O)cs1 | -8 | 29* | -23 | 12 | 18 | 12
CC(=O)c1sc2nc(C)c3c(c2c1N)CCCC3 | -2 | -12 | -1 | -1 | 3 | -3
CC1CCN(CCc2nc3cc(NC(=O)C(C)C)ccc3n2C)CC1 | -5 | 58* | -16 | 0 | 0 | 1
Cc1csc(NC(=O)C2CC(=O)N(c3ccc4c(c3)OCCO4)C2)n1 (stereo unspecified) | -7 | -4 | -2 | 2 | 3 | 1
CN(C)S(=O)(=O)c1ccc(C(=O)N2CCN=C2SCc2cccnc2)cc1 | -7 | 14 | 19* | 4 | 2 | 2
COC(=O)c1sc2ncn(CC(=O)NCCc3ccc(OC)c(OC)c3)c(=O)c2c1C | -8 | -10 | 8 | 1 | 1 | 0
CCOC(=O)N1CCN(C(=O)CSc2nnc(-c3cc(OC)ccc3OC)o2)CC1 | . | 3 | 0 | . | 1 | .
CCC(c1nc2ccccc2[nH]1)n1c(-c2ccnc(Cl)c2)nc2ccccc21 (stereo unspecified) | . | -1 | -4 | . | 2 | .
COc1ccc(CN2CCCC(C(=O)c3ccc4c(c3)OCO4)C2)c(F)c1 (stereo unspecified) | 1 | 61* | -14 | 4 | 4 | 2
O=C(COC(=O)C1CCCC1)NCc1ccc(Cl)cc1 | -5 | -5 | 1 | 0 | 1 | -2
CN1CCN(c2ccc(CNC(=O)c3ccc(-c4ccc(F)c(F)c4)c4ccoc34)cc2)CC1 | . | -17 | 5 | . | 3 | .
O=C(O)c1ccc2c(c1)C(=O)N(c1cccc(S(=O)(=O)Nc3cccc(C(F)(F)F)c3)c1)C2=O | -14 | -12 | -5 | 1 | 5 | 0
CCC1(c2ccccc2)NC(=O)N(CC(=O)N2CCc3ccccc32)C1=O (stereo unspecified) | -12 | -21 | 4 | 4 | 7 | 11
COc1ccc(NC(=S)N(CCCN2CCCCC2)Cc2cccs2)cc1 | 0 | 40* | -38 | 1 | 3 | 1
OC[C@@H]1CN(Cc2ccc(Cl)cc2)C[C@H](n2cnc3c(NC4CCC4)ncnc32)O1 | . | -13 | 3 | . | 4 | .
Cc1ccc(NC(=O)[C@H](C)NC(=O)C2CCN(C(=O)[C@@H](N)C(C)C)CC2)cc1 | -12 | -7 | 0 | 0 | 1 | -1
COc1ccc(C(=O)Nc2cc(=O)[nH]c3ncnn23)cc1 | 0 | 29* | 4 | 1 | 0 | -1
N#C/C(=C/c1ccc(N2CCOCC2)o1)c1nc2ccccc2[nH]1 | -12 | 10 | -6 | 21* | 12 | 40*
